Screening results as filed in PubChem.
STAT1 blocker: reduces IFN-gamma driven STAT1 reporter signal | NIH 3T3 STAT1-luciferase reporter, luminescence | hit rate 0.35% among 200,000 | inhibition, % at 5.5 µM;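 active = inhibition above a set limit, the mean inhibition across all tested compounds plus 3 SD, cut at about 34% in these data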
NF-kB expr up: raises NF-kB expression in human neuronal cells; NF-kB reporter expression; hits give high values; fold change at 12.5 µM; hit rate 1.6% among 190,000; AID 1239; in the data active = fold change above about 3.3
APP 5'UTR act: APP 5'UTR luciferase reporter activation; SH-SY5Y APP 5'UTR luciferase reporter, luminescence; zero percent = DMSO vehicle wells; activation, % at 2 µM; hit rate 1% among 190,000;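 active = activation above a set limit, based on mean plus 3 SD of controls, cut at about 140% in these data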
STAT3 activator: STAT3 signaling activation; U3A cells, IL-6 STAT3-luciferase reporter, luminescence; 100% = signal with IL-6 EC80 alone; activation (% of control), % at 5.6 µM; hit rate 0.91% among 190,000; AID 871;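 active = activation above the screen-wide mean of compound activation plus 3 SD, cut at about 130% in these data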
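Material: STAT3-luciferase reporter U3A cells. Controls: IL-6-treated wells, 100% activation. Read-out: % activation versus median of IL-6-stimulated wells. Probe or stimulus: IL-6 stimulus at 33 ng/mL final. Timing: compound 1 h, then IL-6 6 h at 37 °C. Signal: reporter luminescence signal.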
STAT3 inh: reduces IL-6 driven STAT3 reporter signal. AID 862. inhibition, % at 5.5 µM. hit rate 0.89% among 190,000. U3A cells, IL-6 STAT3-luciferase reporter, luminescence; host cell line lacks STAT1;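 active = inhibition above the mean inhibition across all screened compounds plus 3 SD, cut at about 44% in these data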
STAT1 act: increases IFN-gamma driven STAT1 reporter signal | NIH 3T3 STAT1-luciferase reporter, luminescence; 100% = IFN-gamma alone, no compound | hit rate 2.6% among 200,000 | AID 932 | activation (% of control), % at 5.5 µM;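 active = activation above the screen-wide mean activation plus 3 SD, cut at about 130% in these data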
Of the large screens only hits and unclear results are named; the others gave an inactive call. Only some compounds are listed: those with a hit (about 4.9% of all), similar ones and a draw of the others.

O=C(Nc1ccc(Cl)cc1)c1ccc2c(c1)OCO2	NF-kB expr up 6.8, APP 5'UTR act 193, STAT1 act 139
O=C(Nc1ccccc1)c1ccn[nH]1	NF-kB expr up 3.4, STAT1 act 138
CCOc1cc(/C=N/N=C(N)N)ccc1OCc1ccc(Cl)cc1	none
O=C(c1ccco1)n1c(=S)nc2ccccn21	NF-kB expr up 5.4, STAT1 act 144
CC(C)(C)c1ccc(/C=N/Nc2ccc(C(=O)O)cc2)cc1	STAT1 blocker 73.6, NF-kB expr up 4.48, STAT3 inh 88.1
C/C(=N\O)c1ccc(N2C(=O)C3CC=C(Cl)CC3C2=O)cc1 (configuration not stated)	APP 5'UTR act 144, STAT1 act 139
CN(C)c1ccc(CC(=O)c2nc3ccccc3s2)cc1	STAT1 act 133.9
Nc1[nH]n(-c2ccccc2)c(=O)c1N=Nc1ccccc1[N+](=O)[O-]	STAT1 act 139
Cc1[nH]c2ccc(C(=O)N3CCCCC3)cc2c1C	NF-kB expr up 4.17, APP 5'UTR act 139.8, STAT1 act 145.4
CCc1nnc(NC(=O)C2COc3ccccc3O2)s1 (configuration not stated)	none
COc1ccccc1N1CCN(Cc2ccc(O)c3ncccc23)CC1	NF-kB expr up 7.2
O=C(NCc1cccnc1)C(=O)NCC1OCCCN1S(=O)(=O)c1ccccc1 (configuration not stated)	none
COC(=O)c1cccc(NC(=S)NCCC2=CCCCC2)c1	STAT3 inh 53
COCC(=O)n1nc(-c2ccccc2)nc1NCc1ccc(N(C)C)cc1	STAT1 act 142.3
O=C(Oc1ccc2ccccc2c1)c1ccco1	none
CC(C)N=Cc1c(O)[nH]c2ccccc12	none
Nc1cc(=O)[nH]c(SC/C=C/c2ccccc2)n1	none
O=C(Cn1cnc2scc(-c3ccc(Br)cc3)c2c1=O)N1CCOCC1	none
COc1ccc(C(=O)Nc2c(C)csc2C(=O)O)cc1	none
CC1(C)CNC(=O)c2sc(NC(=O)c3ccccc3Cl)nc2C1	none
O=C(Cn1nnc2ccccc21)Nc1ccc(Cl)cn1	none
CN1c2cccc3cccc(c23)N(C)C1(C)C	NF-kB expr up 4.07
Cc1ccc2nc(-c3ccc(SCC(=O)Nc4nc(C)cs4)nc3)[nH]c2c1	APP 5'UTR act 149, STAT1 act 146
Cc1ccc(NC(=O)c2onc(C)c2Cl)cc1	none
O=C(COc1ccc(S(=O)(=O)N2CCc3ccccc32)cc1Cl)NCc1ccccn1	none
COc1ccc(C(=O)O/N=C(\N)c2ccccc2)c(OC)c1	STAT1 blocker 34, APP 5'UTR act 188, STAT3 inh 76
O=C(NN=C1C2CC3CC1CC(Cl)(C3)C2)c1ccccn1	APP 5'UTR act 159
CCOc1ccc2nc(NC(=O)C3CCCO3)sc2c1 (configuration not stated)	NF-kB expr up 4.7, APP 5'UTR act 158, STAT1 act 140
Cc1ccc(C(=O)N/N=C2\CCc3ccccc32)c(C)c1	NF-kB expr up 5.7, STAT1 act 149
CN(CCOc1ccccc1)C(=O)c1cc([N+](=O)[O-])cc([N+](=O)[O-])c1	none
COCCNC(=O)CSc1nc2ccc(N3CCOCC3)cc2c(=O)n1Cc1ccc(OC)cc1	none
O=C(CCl)N=c1sccn1Cc1ccc(Cl)cc1Cl	STAT1 blocker 90, STAT3 inh 60
O=C(O)c1cccc(N/N=C/C2=C(Cl)c3cc(Cl)ccc3SC2)c1	NF-kB expr up 5.2, APP 5'UTR act 195
O=C1NC(c2ccc(Br)cc2)Nc2sc3c(c21)CCC3 (configuration not stated)	none
CC(=O)N1CCN(Cc2nc(-c3cccc(Cl)c3)no2)CC1	none
CCc1ccc(NC(=O)c2cc(-c3ccco3)on2)cc1	STAT1 act 130
COc1ccc(S(=O)(=O)NCCOc2cccc3cccnc23)cc1OC	STAT1 act 129.0
Cc1ccc2c(Cl)c(C(=O)NCCc3ccccc3)sc2c1	STAT1 act 136
CCCSc1ncnc2c1oc1ccccc12	none
c1csc(CSc2nnc3sc4ccccc4n23)c1	STAT1 act 132
Cn1cc(/C=N/NC(=O)c2ccc(C#N)cc2F)c2ccccc21	none
O=C(/C=C/c1ccccc1)Nc1cccc(C(=O)O)c1	STAT1 blocker 95.8, NF-kB expr up 5.06, STAT3 inh 107.0
COc1ccc(-c2cn3c4c(sc3n2)CCCC4)cc1	NF-kB expr up 7.4
CN(C)C(=S)SCC(=O)NC(=O)NC(C)(C)C	none
Cc1ccc2[nH]c3c(N4CCc5ccccc5C4)ncnc3c2c1	STAT3 inh 73
Cc1ccc2nc3ccc(N4CCCC4)nn3c(=O)c2c1	STAT1 act 134
CC(=O)Nc1cccc(-c2nc3ccc(NC(C)=O)cc3s2)c1	STAT1 act 140
O=c1cc(CN2CCc3ccccc32)nc2sccn12	STAT3 activator 134.1
O=C(N/N=C/c1ccc(Br)o1)/C(=C/c1ccc([N+](=O)[O-])cc1)NC(=O)c1ccccc1	none
COC(=O)Oc1ccc(/C=N/NC(=O)CN(c2ccccc2Cl)S(C)(=O)=O)cc1OC	none
Cc1cccc(NC(=O)c2cc(=O)c3ccccc3o2)n1	STAT1 act 134
CC(=O)C1=C(O)CCCC1=NCc1nc2ccccc2[nH]1	none
CCOC(=O)C(C)/C(C)=N/NC(=O)CCC(=O)Nc1cc(C)ccc1C (configuration not stated)	none
COc1ccccc1-c1nc(-c2ccccn2)no1	STAT1 blocker 36, STAT3 inh 75
COc1ccc(S(=O)(=O)CC2(O)CCN(C(=O)C(C)(C)C)CC2)cc1	none
COC(=O)c1ccccc1NC(=O)c1cccc(NC(=O)C(C)C)c1	none
Cc1ccc(NC(=O)c2cc(C)on2)cc1	NF-kB expr up 3.3, STAT1 act 130
COc1ccccc1Oc1ccc(N/C=C/C(=O)c2ccc(C)o2)cc1	STAT1 act 132
CCCCOc1ccc(-c2[nH]ncc2C=O)cc1	STAT1 act 134.6
CC(C)c1ccc(OCC(=O)Nc2ccc(OC(F)(F)F)cc2)cc1	none
Cc1cccc(NC(=S)N(c2ccccc2)C(C)C)c1C	none
COc1ccccc1-c1noc(-c2ccncc2)n1	none
COc1cccc(C(=O)Nc2ccc(F)cc2F)c1	none
CC(=O)N1CCC(N(CCN2CCOCC2)C(=S)Nc2cc(C)ccc2C)CC1	none
CC(=O)NS(=O)(=O)c1ccc(N=c2ssc3c2-c2ccc(C)cc2NC3(C)C)cc1	STAT1 act 134.0
COc1ccc(C(=O)/C=C2\NCC3c4ccccc4CCN3C2=O)cc1 (configuration not stated)	STAT3 activator 135
O=c1[nH]c(-c2ccco2)nc2sc3c(c12)CCCC3	NF-kB expr up 5.8, APP 5'UTR act 154, STAT1 act 149
